pEC50, pIC50: −log10 of the molar value.
Assays:
Format in all cases: cell-based
[1] = target: T1, C-X-C chemokine receptor type 4 (Homo sapiens, UniProt P61073); assay: Agonist activity at CXCR4 in human REH cells assessed as optimal concentration causing maximum induction of chemotaxis incubated for 3 hrs by transwell migration assay
Outline: (§1)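 REH acute lymphoblastic B-cell leukaemia cells washed in RPMI; 100 000 cells in RPMI + 0.2% BSA seeded on top of 5 μm pore polycarbonate transwell, peptide dilutions in same medium in bottom chamber; 3 h, 37 °C, 5% CO2. Migrated cells in lower chamber counted by automated counter, expressed as % of seeded cells; peak = concentration giving maximal migration. Three experiments in triplicate.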

[2] = target: T1, C-X-C chemokine receptor type 4; assay: Agonist activity at HA-tagged human CXCR4 receptor expressed in HEK293 cells co-transfected with Galphai1-91-RlucII, Gbeta1, and GFP10-G-gamma1 incubated for 7 mins by Galpha1 protein activation-based BRET assay
Outline: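 HEK293 cells (3 × 10^6 per 100 mm dish) co-transfected via polyethylenimine with HA-hCXCR4 plus Gαi1-91-RlucII, Gβ1, GFP10-Gγ1; replated at 24 h, 100 000 cells/well. At 48 h, washed in HBSS/0.1% BSA, exposed to ligand 10−12 to 10−5 M for 7 min, then coelenterazine-400A 5 μM final; BRET2 515/400 nm ratio. EC50 (Gαi dissociation) and Emax from three experiments in triplicate.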

[3] = target: T1, C-X-C chemokine receptor type 4; assay: Displacement of [125I]-CXCL12 from HA-tagged human recombinant CXCR4 expressed in HEK293 cells incubated for 1 hr by gamma-radiation counting analysis
[4] = target: T1, C-X-C chemokine receptor type 4; assay: Agonist activity at CXCR4 in human REH cells assessed as induction of chemotaxis incubated for 3 hrs by transwell migration assay; outline: as §1

T1 sequence (P61073 whole entry): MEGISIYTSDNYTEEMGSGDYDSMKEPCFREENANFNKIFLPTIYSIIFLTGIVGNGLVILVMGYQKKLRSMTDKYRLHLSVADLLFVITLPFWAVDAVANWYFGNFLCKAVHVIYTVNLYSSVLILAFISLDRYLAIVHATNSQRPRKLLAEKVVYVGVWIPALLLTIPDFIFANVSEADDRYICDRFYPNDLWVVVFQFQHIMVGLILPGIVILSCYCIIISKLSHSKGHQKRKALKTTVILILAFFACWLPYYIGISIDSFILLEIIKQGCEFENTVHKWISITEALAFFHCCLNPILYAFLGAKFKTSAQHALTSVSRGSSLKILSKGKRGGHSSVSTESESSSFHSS

Row | Structure (SMILES) | Activity [1] [nM] | pEC50 [2] | Emax [2] [%] | pIC50 [3] | %max [4] [%]
1 | CC(C)C[C@H](NC(=O)[C@H](CO)NC(=O)[C@H](Cc1ccc(C(=O)c2ccccc2)cc1)NC(=O)[C@@H]1CCCN1C(=O)[C@@H](N)CCCCN)C(=O)N[C@@H](CO)C(=O)N[C@@H](Cc1ccc(O)cc1)C(=O)NCCOCCOCCOCCC(=O)NCCCC[C@H](NC(=O)[C@@H]1CSSC[C@H](NC(=O)[C@H](Cc2ccc3ccccc3c2)NC(=O)[C@H](CCCNC(=N)N)NC(=O)[C@@H](N)CCCNC(=N)N)C(=O)N[C@@H](Cc2ccc(O)cc2)C(=O)N[C@@H](CCCNC(=N)N)C(=O)N[C@@H](CCCCN)C(=O)N[C@H](CCCCN)C(=O)N2CCC[C@H]2C(=O)N[C@@H](Cc2ccc(O)cc2)C(=O)N[C@@H](CCCNC(=N)N)C(=O)N[C@@H](CCCNC(=N)N)C(=O)N1)C(=O)O | 100 | 6.68 | 75 | 6.95 | 40
2 | CC(C)C[C@H](NC(=O)[C@H](CO)NC(=O)[C@@H](NC(=O)[C@@H]1CCCN1C(=O)[C@@H](N)CCCCN)C(C)C)C(=O)N[C@@H](CO)C(=O)N[C@@H](Cc1ccc(C(=O)c2ccccc2)cc1)C(=O)N[C@@H](CCCNC(=N)N)C(=O)N[C@@H](CO)C(=O)N[C@@H](C)C(=O)NCCCC[C@H](NC(=O)[C@@H]1CSSC[C@H](NC(=O)[C@H](Cc2ccc3ccccc3c2)NC(=O)[C@H](CCCNC(=N)N)NC(=O)[C@@H](N)CCCNC(=N)N)C(=O)N[C@@H](Cc2ccc(O)cc2)C(=O)N[C@@H](CCCNC(=N)N)C(=O)N[C@@H](CCCCN)C(=O)N[C@H](CCCCN)C(=O)N2CCC[C@H]2C(=O)N[C@@H](Cc2ccc(O)cc2)C(=O)N[C@@H](CCCNC(=N)N)C(=O)N[C@@H](CCCNC(=N)N)C(=O)N1)C(=O)O | 10 | 7.12 | 90 | 7.47 | 69
3 | CC(C)C[C@H](NC(=O)[C@H](CO)NC(=O)[C@@H](NC(=O)[C@@H]1CCCN1C(=O)[C@@H](N)CCCCN)C(C)(C)C)C(=O)N[C@@H](CO)C(=O)N[C@@H](Cc1ccc(O)cc1)C(=O)N[C@@H](CCCNC(=N)N)C(=O)N[C@@H](CO)C(=O)N[C@@H](C)C(=O)NCCCC[C@H](NC(=O)[C@@H]1CSSC[C@H](NC(=O)[C@H](Cc2ccc3ccccc3c2)NC(=O)[C@H](CCCNC(=N)N)NC(=O)[C@@H](N)CCCNC(=N)N)C(=O)N[C@@H](Cc2ccc(O)cc2)C(=O)N[C@@H](CCCNC(=N)N)C(=O)N[C@@H](CCCCN)C(=O)N[C@H](CCCCN)C(=O)N2CCC[C@H]2C(=O)N[C@@H](Cc2ccc(O)cc2)C(=O)N[C@@H](CCCNC(=N)N)C(=O)N[C@@H](CCCNC(=N)N)C(=O)N1)C(=O)O | 100 | 7.82 | 36 | 7.08 | 21
4 | CC(C)C[C@H](NC(=O)[C@H](CO)NC(=O)[C@H](Cc1ccc2cc3ccccc3cc2c1)NC(=O)[C@@H]1CCCN1C(=O)[C@@H](N)CCCCN)C(=O)N[C@@H](CO)C(=O)N[C@@H](Cc1ccc(O)cc1)C(=O)N[C@@H](CCCNC(=N)N)C(=O)N[C@@H](CO)C(=O)N[C@@H](C)C(=O)NCCCC[C@H](NC(=O)[C@@H]1CSSC[C@H](NC(=O)[C@H](Cc2ccc3ccccc3c2)NC(=O)[C@H](CCCNC(=N)N)NC(=O)[C@@H](N)CCCNC(=N)N)C(=O)N[C@@H](Cc2ccc(O)cc2)C(=O)N[C@@H](CCCNC(=N)N)C(=O)N[C@@H](CCCCN)C(=O)N[C@H](CCCCN)C(=O)N2CCC[C@H]2C(=O)N[C@@H](Cc2ccc(O)cc2)C(=O)N[C@@H](CCCNC(=N)N)C(=O)N[C@@H](CCCNC(=N)N)C(=O)N1)C(=O)O | 10 | 7.09 | 68 | 7.32 | 75
5 | CC(C)C[C@H](NC(=O)[C@H](CO)NC(=O)[C@@H](NC(=O)[C@@H]1CCCN1C(=O)[C@@H](N)CCCCN)C(C)C)C(=O)N[C@@H](CO)C(=O)N[C@@H](Cc1ccc(O)cc1)C(=O)N[C@@H](CCCNC(=N)N)C(=O)N[C@@H](CO)C(=O)N[C@@H](C)C(=O)NCCCC[C@H](NC(=O)[C@@H]1CSSC[C@H](NC(=O)[C@H](Cc2ccc3ccccc3c2)NC(=O)[C@H](CCCNC(=N)N)NC(=O)[C@@H](N)CCCNC(=N)N)C(=O)N[C@@H](Cc2ccc(O)cc2)C(=O)N[C@@H](CCCNC(=N)N)C(=O)N[C@@H](CCCCN)C(=O)N[C@H](CCCCN)C(=O)N2CCC[C@H]2C(=O)N[C@@H](Cc2ccc(O)cc2)C(=O)N[C@@H](CCCNC(=N)N)C(=O)N[C@@H](CCCNC(=N)N)C(=O)N1)C(=O)O | 10 | 7.24 | 55 | 7.08 | 45

More lines, now with the values ahead:

Row | Activity [1] [nM] | pEC50 [2] | Emax [2] [%] | pIC50 [3] | %max [4] [%] | Structure (SMILES)
6 | 100 | 7.03 | 59 | 7.14 | 51 | CC(C)C[C@H](NC(=O)[C@H](CO)NC(=O)[C@@H](NC(=O)[C@@H]1CCCN1C(=O)[C@@H](N)CCCCN)C(C)C)C(=O)N[C@@H](CO)C(=O)N[C@@H](Cc1ccc(I)cc1)C(=O)N[C@@H](CCCNC(=N)N)C(=O)N[C@@H](CO)C(=O)N[C@@H](C)C(=O)NCCCC[C@H](NC(=O)[C@@H]1CSSC[C@H](NC(=O)[C@H](Cc2ccc3ccccc3c2)NC(=O)[C@H](CCCNC(=N)N)NC(=O)[C@@H](N)CCCNC(=N)N)C(=O)N[C@@H](Cc2ccc(O)cc2)C(=O)N[C@@H](CCCNC(=N)N)C(=O)N[C@@H](CCCCN)C(=O)N[C@H](CCCCN)C(=O)N2CCC[C@H]2C(=O)N[C@@H](Cc2ccc(O)cc2)C(=O)N[C@@H](CCCNC(=N)N)C(=O)N[C@@H](CCCNC(=N)N)C(=O)N1)C(=O)O
7 | 100 | 7.13 | 47 | 7.05 | 45 | CC(C)C[C@H](NC(=O)[C@H](CO)NC(=O)[C@H](Cc1cc2cccc3ccc4cccc1c4c32)NC(=O)[C@@H]1CCCN1C(=O)[C@@H](N)CCCCN)C(=O)N[C@@H](CO)C(=O)N[C@@H](Cc1ccc(O)cc1)C(=O)N[C@@H](CCCNC(=N)N)C(=O)N[C@@H](CO)C(=O)N[C@@H](C)C(=O)NCCCC[C@H](NC(=O)[C@@H]1CSSC[C@H](NC(=O)[C@H](Cc2ccc3ccccc3c2)NC(=O)[C@H](CCCNC(=N)N)NC(=O)[C@@H](N)CCCNC(=N)N)C(=O)N[C@@H](Cc2ccc(O)cc2)C(=O)N[C@@H](CCCNC(=N)N)C(=O)N[C@@H](CCCCN)C(=O)N[C@H](CCCCN)C(=O)N2CCC[C@H]2C(=O)N[C@@H](Cc2ccc(O)cc2)C(=O)N[C@@H](CCCNC(=N)N)C(=O)N[C@@H](CCCNC(=N)N)C(=O)N1)C(=O)O
8 | 10 | 7.08 | 33 | 7.03 | 27 | CC(C)C[C@H](NC(=O)[C@H](CO)NC(=O)[C@@H](NC(=O)[C@@H]1CCCN1C(=O)[C@@H](N)CCCCN)C(C)C)C(=O)N[C@@H](CO)C(=O)N[C@@H](Cc1ccc(N)cc1)C(=O)N[C@@H](CCCNC(=N)N)C(=O)N[C@@H](CO)C(=O)N[C@@H](C)C(=O)NCCCC[C@H](NC(=O)[C@@H]1CSSC[C@H](NC(=O)[C@H](Cc2ccc3ccccc3c2)NC(=O)[C@H](CCCNC(=N)N)NC(=O)[C@@H](N)CCCNC(=N)N)C(=O)N[C@@H](Cc2ccc(O)cc2)C(=O)N[C@@H](CCCNC(=N)N)C(=O)N[C@@H](CCCCN)C(=O)N[C@H](CCCCN)C(=O)N2CCC[C@H]2C(=O)N[C@@H](Cc2ccc(O)cc2)C(=O)N[C@@H](CCCNC(=N)N)C(=O)N[C@@H](CCCNC(=N)N)C(=O)N1)C(=O)O

Source: ChEMBL document CHEMBL3860039, “Structure-Activity Relationship and Signaling of New Chimeric CXCR4 Agonists” (J Med Chem, 2016)
